Measurements of several laboratories.
Each line is one published result; the experiments were not run side by side.
Target: Phosphorylase b kinase gamma catalytic chain, liver/testis isoform (PHKG2, Homo sapiens, UniProt P15735)
Residues used in one study (P15735 1-406): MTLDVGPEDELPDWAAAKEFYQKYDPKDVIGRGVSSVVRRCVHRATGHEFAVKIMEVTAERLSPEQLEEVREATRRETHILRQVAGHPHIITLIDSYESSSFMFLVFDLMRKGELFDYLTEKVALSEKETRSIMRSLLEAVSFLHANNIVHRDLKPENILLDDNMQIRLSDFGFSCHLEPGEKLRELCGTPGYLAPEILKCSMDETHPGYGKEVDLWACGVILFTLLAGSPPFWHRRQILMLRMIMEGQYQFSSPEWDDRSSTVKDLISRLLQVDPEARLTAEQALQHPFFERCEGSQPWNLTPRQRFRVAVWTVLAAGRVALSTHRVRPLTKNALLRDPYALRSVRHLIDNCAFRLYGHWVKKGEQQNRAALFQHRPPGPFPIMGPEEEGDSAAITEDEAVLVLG

Compound	read-out	mode	method	cells	concentration	quantity	result
Oc1cccc(-c2nc(N3CCOCC3)c3oc4ncccc4c3n2)c1	cell-free assay				0.5 µM	remaining signal	99.1%
COc1cc2ncnc(Nc3ccc(Oc4ccccc4)c(C)c3C)c2cc1OC	enzyme activity	inhibitor			1 µM	inhibition	2%
CC(=O)N1CCC(c2ccc(C(=O)NC3=NCCN3)cc2C(F)(F)F)CC1	cell-free assay		competition with immobilised ligand		1 µM	remaining binding	100%
CCCOc1ccc(OC)c(F)c1C(=O)c1ccc(C(=O)N[C@@H]2CNC[C@H]2NC(=O)c2ccc3[nH]ncc3c2)cc1	enzyme activity	inhibitor			10 µM	remaining activity	51%
Cc1ccc(Nc2nccc(N(C)c3ccc4c(C)n(C)nc4c3)n2)cc1S(N)(=O)=O	enzyme activity	inhibitor			0.3 µM	inhibition	-4%
CCN(CC)c1ccc(C2=NNC(=O)CC2C)cc1[N+](=O)[O-] (stereo not shown)	enzyme activity	inhibitor			10 µM	remaining activity	107%
CCN1CCN(Cc2ccc(NC(=O)c3ccc(C)c(Oc4ccnc5[nH]ccc45)c3)cc2C(F)(F)F)CC1	target engagement in cells	inhibitor	chemoproteomics	Huh-7	10 µM	inhibition	-12.3%
CC(C)(C)c1nc2c(s1)c1nc(N)ncc1c1ccc(NS(=O)(=O)c3c(F)cccc3F)c(F)c12	enzyme activity	inhibitor	radiometric		1 µM	remaining activity	92%
CCCS(=O)(=O)Nc1ccc(F)c(C(=O)c2c[nH]c3ncc(-c4ccc(Cl)cc4)cc23)c1F	enzyme activity	inhibitor			1 µM	inhibition	< 10%
Cc1sc(C(=O)NC2COC2)cc1-n1cc(NC(=O)Nc2c(F)cccc2Cl)cn1	enzyme activity	inhibitor			10 µM	remaining activity	88.5%
c1ccc(CNc2nc(N3CCOc4ccccc43)nc3c2CCCC3)cc1	target engagement in cells	inhibitor	chemoproteomics		20 mM	inhibition	-2.7%
CCCCN(CCCC)C(=O)CN1C[C@H](c2cc(OC)c3c(c2)OCO3)[C@@H](C(=O)O)[C@@H]1CC(C)(C)CCC	cell-free assay		competition with immobilised ligand		1 µM	remaining binding	100%
COc1cc(Cl)c(C(=O)N[C@@H](CN[C@H]2CC[C@@H](N)CC2)Cc2ccc(C#N)cc2)cc1-c1ccc(CN[C@H](C)c2ccc(C)cc2)o1	enzyme activity	inhibitor			1 µM	remaining activity	103%
COc1ccc2c(c1)O[C@H](c1ccc(OC)c(OC)c1)C[C@@H]2NC(=O)C1(c2ccc3c(c2)OC(F)(F)O3)CC1	cell-free assay		competition with immobilised ligand		1 µM	remaining binding	93%
Nc1nc(Nc2ccc(S(N)(=O)=O)cc2)nn1C(=O)c1c(F)cccc1F	cell-free assay				0.5 µM	remaining signal	102%
CCC(=O)N[C@@H]1CC[C@H](C(=O)N(C)c2ccc(-c3nc4ccccc4o3)cc2)C1	cell-free assay		competition with immobilised ligand		1 µM	remaining binding	100%
CCN(CC)CCNC(=O)c1c(C)[nH]c(/C=C2\C(=O)Nc3ccc(F)cc32)c1C	enzyme activity	inhibitor			0.3 µM	inhibition	81%
COc1ccc(COc2ccc(Cc3cnc(N)nc3N)cc2OC)cc1	cell-free assay				0.5 µM	remaining signal	106%
Cn1nc(C(F)(F)F)cc1-c1cnc(N2CCc3cc(S(=O)(=O)Nc4c(F)cc(Cl)cc4F)cc(N4CCCC4=O)c32)nc1	cell-free assay		competition with immobilised ligand		1 µM	remaining binding	96%
